From ChEMBL document CHEMBL4359902, “Development of novel chromeno[4,3-c]pyrazol-4(2H)-one derivates bearing sulfonylpiperazine as antitumor inhibitors targeting PI3Kα” (Eur J Med Chem, 2019)

Legend:
HCT-116 = assay: Antiproliferative activity against human HCT116 cells assessed as reduction in cell viability after 48 hrs by MTT assay; format: functional, cell-based; settings: HCT-116, 48 h
A549 = assay: Antiproliferative activity against human A549 cells assessed as reduction in cell viability after 48 hrs by MTT assay; format: functional, cell-based; settings: A549, 48 h
Huh-7 = assay: Antiproliferative activity against human HuH7 cells assessed as reduction in cell viability after 48 hrs by MTT assay; format: functional, cell-based; settings: Huh-7, 48 h
HL-60 = assay: Antiproliferative activity against human HL60 cells assessed as reduction in cell viability after 48 hrs by MTT assay; format: functional, cell-based; settings: HL-60, 48 h
[1] = target: Phosphatidylinositol 4,5-bisphosphate 3-kinase catalytic subunit alpha isoform (Homo sapiens, UniProt P42336); assay: Inhibition of PI3Kalpha (unknown origin) using diC8-PI(4,5)P2 as substrate incubated for 3 hrs in presence of ATP by fluorescence polarization assay
Summary of the method: (§1)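 Fluorescence polarization competition assay, 10 μL reactions at pH 7: 2.5 mM MgCl₂, 5 mM HEPES, ATP, 10 mM DTT, 50 ng PI3K isoform, diC8-PI(4,5)P2 substrate. After 3 h at room temperature, reactions were chelator-quenched. Phosphoinositide binding protein and fluorophore-labelled tracer were added, then 1 h dark equilibration and polarization read.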

[2] = target: Phosphatidylinositol 4,5-bisphosphate 3-kinase catalytic subunit beta isoform (Homo sapiens, UniProt P42338); assay: Inhibition of PI3Kbeta (unknown origin) using diC8-PI(4,5)P2 as substrate incubated for 3 hrs in presence of ATP by fluorescence polarization assay; summary of the method: as §1
[3] = target: Phosphatidylinositol 4,5-bisphosphate 3-kinase catalytic subunit gamma isoform (Homo sapiens, UniProt P48736); assay: Inhibition of PI3Kgamma (unknown origin) using diC8-PI(4,5)P2 as substrate incubated for 3 hrs in presence of ATP by fluorescence polarization assay; summary of the method: as §1
[4] = target: T1, Phosphatidylinositol 4,5-bisphosphate 3-kinase catalytic subunit delta isoform (Homo sapiens, UniProt O00329); assay: Inhibition of PI3Kdelta (unknown origin) using diC8-PI(4,5)P2 as substrate incubated for 3 hrs in presence of ATP by fluorescence polarization assay; summary of the method: as §1
T1 sequence (O00329 whole entry): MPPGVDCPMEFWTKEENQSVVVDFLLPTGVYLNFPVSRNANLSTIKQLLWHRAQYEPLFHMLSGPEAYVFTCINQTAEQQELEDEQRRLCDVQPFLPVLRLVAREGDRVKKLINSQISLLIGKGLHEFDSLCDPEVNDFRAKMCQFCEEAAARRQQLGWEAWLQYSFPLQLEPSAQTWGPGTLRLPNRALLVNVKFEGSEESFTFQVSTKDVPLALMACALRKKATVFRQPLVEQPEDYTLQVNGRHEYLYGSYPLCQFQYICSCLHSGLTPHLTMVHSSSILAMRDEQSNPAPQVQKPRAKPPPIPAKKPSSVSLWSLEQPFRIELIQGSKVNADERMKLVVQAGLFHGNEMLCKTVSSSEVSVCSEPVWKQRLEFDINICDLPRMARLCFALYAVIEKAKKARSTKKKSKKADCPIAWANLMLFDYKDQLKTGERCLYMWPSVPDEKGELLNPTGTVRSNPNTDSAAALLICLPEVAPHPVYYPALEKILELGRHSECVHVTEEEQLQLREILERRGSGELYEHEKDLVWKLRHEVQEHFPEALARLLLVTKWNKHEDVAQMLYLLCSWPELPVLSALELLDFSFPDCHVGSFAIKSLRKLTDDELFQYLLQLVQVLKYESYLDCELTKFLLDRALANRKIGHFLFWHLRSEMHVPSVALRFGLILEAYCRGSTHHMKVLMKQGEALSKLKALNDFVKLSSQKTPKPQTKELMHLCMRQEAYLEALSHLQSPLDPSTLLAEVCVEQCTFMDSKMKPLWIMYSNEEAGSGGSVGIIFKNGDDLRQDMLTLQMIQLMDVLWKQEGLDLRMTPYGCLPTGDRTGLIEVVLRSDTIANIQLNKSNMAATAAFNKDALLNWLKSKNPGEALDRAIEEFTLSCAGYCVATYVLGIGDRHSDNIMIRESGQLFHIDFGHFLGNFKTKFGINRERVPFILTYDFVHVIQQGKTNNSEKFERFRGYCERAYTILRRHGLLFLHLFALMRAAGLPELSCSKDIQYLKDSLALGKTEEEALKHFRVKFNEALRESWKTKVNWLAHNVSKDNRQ

[5] = Cytotoxicity against human 293T cells; format: cell-based; settings: HEK-293T cells
[6] = target: Serine/threonine-protein kinase mTOR (Homo sapiens, UniProt P42345); assay: Inhibition of mTOR (unknown origin)

Sequence of Phosphatidylinositol 4,5-bisphosphate 3-kinase catalytic subunit beta isoform (P42338 whole entry, canonical isoform): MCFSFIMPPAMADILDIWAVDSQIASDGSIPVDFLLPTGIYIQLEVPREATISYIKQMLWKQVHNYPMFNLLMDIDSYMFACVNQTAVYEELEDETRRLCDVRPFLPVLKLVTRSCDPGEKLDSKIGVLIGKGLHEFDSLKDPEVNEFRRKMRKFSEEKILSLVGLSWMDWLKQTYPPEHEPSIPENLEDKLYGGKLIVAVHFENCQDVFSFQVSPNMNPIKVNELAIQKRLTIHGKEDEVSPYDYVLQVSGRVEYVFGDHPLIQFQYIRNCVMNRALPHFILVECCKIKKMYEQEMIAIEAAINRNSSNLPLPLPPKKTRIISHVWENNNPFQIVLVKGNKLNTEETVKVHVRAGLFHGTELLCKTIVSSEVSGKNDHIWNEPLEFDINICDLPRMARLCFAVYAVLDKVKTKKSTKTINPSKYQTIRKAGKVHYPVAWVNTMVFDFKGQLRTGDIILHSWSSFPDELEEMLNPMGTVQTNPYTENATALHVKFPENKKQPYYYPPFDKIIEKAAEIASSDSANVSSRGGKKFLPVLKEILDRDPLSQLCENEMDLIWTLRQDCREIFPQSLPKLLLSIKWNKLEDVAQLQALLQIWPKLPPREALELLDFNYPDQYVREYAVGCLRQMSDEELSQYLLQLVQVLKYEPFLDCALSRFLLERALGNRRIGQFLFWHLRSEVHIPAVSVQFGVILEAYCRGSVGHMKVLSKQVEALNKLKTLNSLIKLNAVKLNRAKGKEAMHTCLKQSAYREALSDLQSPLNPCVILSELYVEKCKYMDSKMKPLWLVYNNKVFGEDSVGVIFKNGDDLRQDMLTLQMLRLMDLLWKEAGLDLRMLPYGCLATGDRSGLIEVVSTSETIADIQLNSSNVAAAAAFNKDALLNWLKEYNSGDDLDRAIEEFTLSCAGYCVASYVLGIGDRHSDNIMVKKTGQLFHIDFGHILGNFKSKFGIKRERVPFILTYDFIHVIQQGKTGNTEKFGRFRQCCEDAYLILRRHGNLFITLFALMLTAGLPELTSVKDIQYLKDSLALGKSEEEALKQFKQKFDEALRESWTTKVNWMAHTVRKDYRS
Sequence of Phosphatidylinositol 4,5-bisphosphate 3-kinase catalytic subunit alpha isoform (P42336 whole entry, canonical isoform): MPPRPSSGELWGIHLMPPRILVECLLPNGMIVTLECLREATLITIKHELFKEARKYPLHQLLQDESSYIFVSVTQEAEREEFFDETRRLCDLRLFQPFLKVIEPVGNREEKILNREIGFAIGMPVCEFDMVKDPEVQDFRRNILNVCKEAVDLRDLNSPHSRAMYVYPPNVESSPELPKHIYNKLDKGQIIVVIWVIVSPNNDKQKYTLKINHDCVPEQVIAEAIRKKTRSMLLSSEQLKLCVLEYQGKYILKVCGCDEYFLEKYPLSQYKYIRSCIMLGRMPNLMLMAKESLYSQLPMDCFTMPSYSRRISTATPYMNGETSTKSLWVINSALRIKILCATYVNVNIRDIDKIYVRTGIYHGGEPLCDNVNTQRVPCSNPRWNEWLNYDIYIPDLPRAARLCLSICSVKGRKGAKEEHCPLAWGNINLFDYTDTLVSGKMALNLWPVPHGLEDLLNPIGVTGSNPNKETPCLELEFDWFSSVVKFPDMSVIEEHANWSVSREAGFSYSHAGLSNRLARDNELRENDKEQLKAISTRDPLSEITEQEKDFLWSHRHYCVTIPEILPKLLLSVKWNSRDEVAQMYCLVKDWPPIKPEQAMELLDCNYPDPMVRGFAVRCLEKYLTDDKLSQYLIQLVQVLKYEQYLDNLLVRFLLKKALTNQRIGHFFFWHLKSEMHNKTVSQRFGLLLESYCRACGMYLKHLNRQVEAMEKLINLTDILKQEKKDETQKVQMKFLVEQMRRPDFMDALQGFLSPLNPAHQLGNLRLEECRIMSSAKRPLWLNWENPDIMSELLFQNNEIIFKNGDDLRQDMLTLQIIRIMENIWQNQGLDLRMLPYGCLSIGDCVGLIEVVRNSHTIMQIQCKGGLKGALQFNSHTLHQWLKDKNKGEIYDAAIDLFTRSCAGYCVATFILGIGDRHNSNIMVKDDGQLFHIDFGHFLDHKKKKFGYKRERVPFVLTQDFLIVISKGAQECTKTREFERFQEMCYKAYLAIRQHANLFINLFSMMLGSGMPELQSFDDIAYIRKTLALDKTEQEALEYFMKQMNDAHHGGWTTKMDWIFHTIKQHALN
Sequence of Phosphatidylinositol 4,5-bisphosphate 3-kinase catalytic subunit gamma isoform (P48736 whole entry, canonical isoform): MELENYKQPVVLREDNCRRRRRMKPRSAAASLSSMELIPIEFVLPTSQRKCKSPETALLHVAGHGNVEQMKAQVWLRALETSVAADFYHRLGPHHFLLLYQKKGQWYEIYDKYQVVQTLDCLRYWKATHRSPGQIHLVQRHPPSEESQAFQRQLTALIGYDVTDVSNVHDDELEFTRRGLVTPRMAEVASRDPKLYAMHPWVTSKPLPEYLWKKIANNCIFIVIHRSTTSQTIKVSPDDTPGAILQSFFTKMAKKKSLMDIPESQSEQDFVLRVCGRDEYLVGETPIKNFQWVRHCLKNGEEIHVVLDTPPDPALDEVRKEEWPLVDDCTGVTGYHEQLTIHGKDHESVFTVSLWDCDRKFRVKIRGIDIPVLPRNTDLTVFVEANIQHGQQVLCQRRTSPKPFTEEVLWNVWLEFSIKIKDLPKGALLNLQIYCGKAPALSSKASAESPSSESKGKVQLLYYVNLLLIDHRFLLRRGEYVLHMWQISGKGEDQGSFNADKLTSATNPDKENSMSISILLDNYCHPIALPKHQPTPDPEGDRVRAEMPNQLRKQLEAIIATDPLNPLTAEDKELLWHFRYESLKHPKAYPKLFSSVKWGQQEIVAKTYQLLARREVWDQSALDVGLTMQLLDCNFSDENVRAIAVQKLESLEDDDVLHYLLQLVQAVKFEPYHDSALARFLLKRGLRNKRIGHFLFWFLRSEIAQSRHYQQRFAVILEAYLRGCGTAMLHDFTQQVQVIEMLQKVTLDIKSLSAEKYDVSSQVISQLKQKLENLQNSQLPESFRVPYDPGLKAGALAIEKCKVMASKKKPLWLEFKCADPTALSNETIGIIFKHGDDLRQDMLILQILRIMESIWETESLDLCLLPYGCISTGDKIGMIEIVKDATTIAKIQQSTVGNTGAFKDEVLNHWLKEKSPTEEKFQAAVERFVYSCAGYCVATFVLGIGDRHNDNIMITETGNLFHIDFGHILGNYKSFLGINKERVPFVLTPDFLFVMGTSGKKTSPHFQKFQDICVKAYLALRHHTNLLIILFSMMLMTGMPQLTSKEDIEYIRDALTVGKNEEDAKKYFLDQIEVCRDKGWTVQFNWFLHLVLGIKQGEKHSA

| Compound | IC50 (HCT-116) [µM] | IC50 (A549) [µM] | IC50 (Huh-7) [µM] | IC50 (HL-60) [µM] | IC50 [1] [µM] | IC50 [2] [µM] | IC50 [3] [µM] | IC50 [4] [µM] | CC50 [5] [µM] | IC50 [6] [µM] |
| --- | --- | --- | --- | --- | --- | --- | --- | --- | --- | --- |
| Cc1cc(C)c(S(=O)(=O)N2CCN(Cn3cc4c(=O)oc5ccccc5c4n3)CC2)c(C)c1 | 0.09 | 0.11 | 0.3 | 0.11 | 0.12 | 0.41 | 0.14 | 0.23 | 354 | 7.44 |
| Cn1c(=O)n(-c2ccc(C(C)(C)C#N)cc2)c2c3cc(-c4cnc5ccccc5c4)ccc3ncc21 [DACTOLISIB] | 0.24 | 0.38 | 0.53 | 0.91 |  |  |  |  |  |  |
| CC(C)c1cc(C(C)C)c(S(=O)(=O)N2CCN(Cn3cc4c(=O)oc5ccccc5c4n3)CC2)c(C(C)C)c1 | 0.08 | 0.09 | 0.14 | 0.09 | 0.042 | 0.21 | 0.11 | 0.42 | 332 | > 10 |
| O=c1oc2ccccc2c2nn(CN3CCN(S(=O)(=O)c4ccc(C(F)(F)F)cc4)CC3)cc12 | 0.84 | 1.15 | 2.34 | 1.1 | 3.84 | 5.75 | 2.3 | 7.51 | 335 | 8.12 |
| COc1ccc(S(=O)(=O)N2CCN(Cn3cc4c(=O)oc5ccccc5c4n3)CC2)cc1 | 12.1 | 27.4 | 34 | 24.5 |  |  |  |  |  |  |
| CCS(=O)(=O)N1CCN(Cn2cc3c(=O)oc4ccccc4c3n2)CC1 | > 100 | > 100 | > 100 | > 100 |  |  |  |  |  |  |
| Cc1ccc(C)c(S(=O)(=O)N2CCN(Cn3cc4c(=O)oc5ccccc5c4n3)CC2)c1 | 0.13 | 0.48 | 0.66 | 0.22 | 0.3 | 0.85 | 0.81 | 1.42 | 397 | > 10 |
| O=c1oc2ccccc2c2nn(CN3CCN(S(=O)(=O)C4CC4)CC3)cc12 | 69.3 | 82 | 79 | 71.4 |  |  |  |  |  |  |
| O=c1oc2ccccc2c2nn(CN3CCN(S(=O)(=O)c4cccc([N+](=O)[O-])c4)CC3)cc12 | 1.29 | 3.67 | 3.65 | 2.01 | 6.18 | > 10 | 9.34 | > 10 | 412 | > 10 |
| O=c1oc2ccccc2c2nn(CN3CCN(S(=O)(=O)c4ccccc4[N+](=O)[O-])CC3)cc12 | 4.87 | 7.66 | 7.92 | 8.23 | > 10 | 9.14 | 8.42 | 6.15 | 372 | 8.37 |
| Cc1ccc(S(=O)(=O)N2CCN(Cn3cc4c(=O)oc5ccccc5c4n3)CC2)cc1 | 11.1 | 21.5 | 28.5 | 16.9 |  |  |  |  |  |  |
| O=c1oc2ccccc2c2nn(CN3CCN(S(=O)(=O)c4ccccc4)CC3)cc12 | 7.53 | 13.9 | 11.3 | 22.1 |  |  |  |  |  |  |
